ChEMBL document CHEMBL4251588, “2-Alkoxycarbonyl-3-arylamino-5-substituted thiophenes as a novel class of antimicrotubule agents: Design, synthesis, cell growth and tubulin polymerization inhibition” (Eur J Med Chem, 2018)
pIC50: −log10 of the molar value. The source made the active and inactive calls. No cut-off for these calls is given here.

How the values were obtained:
[1] = tested on: FM3A; assay: Antiproliferative activity against mouse FM3A cells after 2 days by Coulter counter method; type: functional, cell-based; conditions: 48 h
Summary of the method: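 Cells suspended at 300,000–500,000 cells/mL; 100 μL suspension added to 100 μL of compound dilutions. Incubated at 37 °C for 2 days (L1210, FM3A), 3 days (CEM) or 4 days (HeLa), then counted by Coulter counter. Values are mean ± SD of two to three independent experiments.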

[2] = tested on: CCRF-CEM; assay: Antiproliferative activity against human CEM cells after 3 days by Coulter counter method; type: functional, cell-based; conditions: 72 h
Summary of the method: (§1)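 Cells suspended at 300,000–500,000 cells/mL; 100 μL suspension added to 100 μL of compound dilutions. Incubated at 37 °C for 2 days (L1210, FM3A), 3 days (CEM) or 4 days (HeLa), then counted by Coulter counter. IC50 is the concentration giving 50% inhibition of proliferation. Values are mean ± SD of two to three independent experiments.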

[3] = tested on: HeLa; assay: Antiproliferative activity against human HeLa cells after 4 days by Coulter counter method; type: functional, cell-based; conditions: 96 h; summary of the method: as §1
[4] = tested on: L1210; assay: Antiproliferative activity against mouse L1210 cells after 2 days by Coulter counter method; type: functional, cell-based; conditions: L1210, 48 h; summary of the method: as §1
[5] = species on record: Bos taurus; assay: Inhibition of [3H]colchicine binding to bovine brain tubulin at 5 uM relative to control
Summary of the method: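 Reaction mixtures held 1 μM tubulin, 5 μM [3H]colchicine and 5 μM test compound. Inhibition of radiolabelled colchicine binding was measured by a previously described method.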

[6] = Inhibition of bovine brain tubulin polymerization in presence of GTP by spectrophotometric analysis; set-up: species or system Bos taurus
Summary of the method: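 0.4 mM GTP added, mixtures rewarmed to 30 °C in cuvettes and turbidity followed at 350 nm.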

[7] = tested on: HeLa; assay: Cell cycle arrest in human HeLa cells assessed as decrease in cyclin B1 expression after 48 hrs by Western blot analysis; type: functional, cell-based
Summary of the method: (§2)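 HeLa cells treated for 24 or 48 h at several concentrations, washed in ice-cold PBS, lysed on ice 30 min and spun at 15000 x g, 4 °C. 10 μg protein separated by SDS-PAGE, blotted, blocked in 3% BSA, probed overnight at 4 °C with primary antibodies, peroxidase secondary and ECL detection. Stripped membranes reprobed for β-actin as loading control.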

[8] = tested on: HeLa; assay: Cell cycle arrest in human HeLa cells assessed as increase in cyclin B1 expression after 24 hrs by Western blot analysis; type: functional, cell-based; summary of the method: as §2
[9] = tested on: HeLa; assay: Induction of apoptosis in human HeLa cells assessed as decrease in Bcl-2 levels at 100 to 250 nM after 24 hrs by Western blot analysis; type: functional, cell-based
Summary of the method: (§3)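 HeLa cells exposed to compound for varied times, washed twice in ice-cold PBS, lysed on ice 30 min and spun 15000 x g at 4 °C. 10 μg protein per lane by SDS-PAGE, blotted, blocked in 3% BSA, primary antibodies (Bcl-2, Mcl-1) overnight at 4 °C, peroxidase secondary 60 min, ECL detection; membranes stripped and reprobed for β-actin as loading control.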

[10] = tested on: HeLa; assay: Induction of mitochondrial depolarization in human HeLa cells at 100 to 250 nM by JC-1 staining-based flow cytometric analysis; type: functional, cell-based; conditions: TDE = time-dependent effect
Summary of the method: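 Mitochondrial potential followed in HeLa cells after 6, 12, 24 or 48 h of exposure. Cells stained with the lipophilic cation JC-1 and the fraction with low Δψmt scored by flow cytometry; mean ± SEM of three independent experiments.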

[11] = tested on: HeLa; assay: Cell cycle arrest in human HeLa cells assessed as increase in cells at S phase at 500 nM after 24 hrs by propidium iodide staining-based flow cytometric analysis
[12] = tested on: HeLa; assay: Cell cycle arrest in human HeLa cells assessed as accumulation of cells at G2/M phase at 500 nM after 24 hrs by propidium iodide staining-based flow cytometric analysis
[13] = tested on: HeLa; assay: Cell cycle arrest in human HeLa cells assessed as reduction of cells at G1 phase up to 500 uM after 24 hrs by propidium iodide staining-based flow cytometric analysis; type: functional; conditions: in the assay text read “500 nM” for “500 uM”
Summary of the method: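 5 × 10^5 HeLa cells exposed to graded compound levels for 24 h; harvested, fixed in ice-cold 70% ethanol, lysed in buffer containing RNase A and 0.1% Triton X-100, PI-stained, DNA content read by flow cytometry. Phase percentages are means ± SEM of two independent experiments.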

[14] = tested on: PBL; assay: Growth inhibition of resting human PBL after 72 hrs by MTT assay; type: cell-based
Summary of the method: (§4)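 Donor PBL isolated by density gradient, washed, held overnight at 1.0 × 10^6 cells/mL in RPMI-1640 with 10% FBS. Non-adherent cells reseeded at 5 × 10^5 cells/mL, with 2.5 μg/mL PHA (proliferating) or without it (resting), then given compound dilutions. MTT viability read after 72 h. GI50 is the concentration giving 50% growth reduction; mean ± SEM of two experiments.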

[15] = tested on: PBL; assay: Growth inhibition of human PHA-stimulated PBL after 72 hrs by MTT assay; type: cell-based; summary of the method: as §4
[16] = tested on: HeLa; assay: Induction of ROS production in human HeLa cells at 250 nM after 12 to 24 hrs by H2DCFDA staining-based flow cytometric analysis; type: functional, cell-based
Summary of the method: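 HeLa cells treated for 6, 12, 24 or 48 h, then loaded with H2-DCFDA and ROS read by flow cytometry; mean ± SEM of three independent experiments.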

[17] = tested on: HeLa; assay: Induction of apoptosis in human HeLa cells assessed as decrease in Mcl-1 levels at 100 to 250 nM after 24 hrs by Western blot analysis; type: functional, cell-based; summary of the method: as §3
[18] = tested on: HeLa; assay: Cell cycle arrest in human HeLa cells assessed as decrease in Cdk1 Y15 phosphorylated protein level at 250 nM after 24 to 48 hrs by Western blot analysis; type: functional, cell-based; summary of the method: as §2
[19] = tested on: HeLa; assay: Induction of apoptosis in human HeLa cells at 125 to 500 nM after 24 to 48 hrs by annexin V-FITC/propidium iodide staining-based flow cytometric analysis; type: functional, cell-based
Summary of the method: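 Treated HeLa cells were harvested at 24 or 48 h and double-labeled with annexin-V-FITC, which marks exposed phosphatidylserine, and PI. Apoptotic fractions were measured by flow cytometry; mean ± SEM of three independent experiments.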

[20] = tested on: HeLa; assay: Cell cycle arrest in human HeLa cells assessed as reduction in cdc25c expression at 100 nM after 24 hrs by Western blot analysis

Row | Structure (SMILES) | pIC50 [1] | pIC50 [2] | pIC50 [3] | pIC50 [4] | inhibition [5] | pIC50 [6] | other results
1 | CCOC(=O)c1sc(-c2ccc(C)cc2)cc1Nc1cc(OC)c(OC)c(OC)c1 | 6.09 | 6.12 | 6.11 | 6.09 | – | – | –
2 | COC(=O)c1sc(-c2ccc(OC)cc2)cc1Nc1cc(OC)c(OC)c(OC)c1 | 6.60 | 6.64 | 6.08 | 6.57 | 46% | 5.70 | –
3 | COC(=O)c1sc(-c2ccc(OC)c(OC)c2)cc1Nc1cc(OC)c(OC)c(OC)c1 | 6.37 | 6.33 | 6.05 | 6.32 | 30% | 5.57 | –
4 | CCOC(=O)c1sc(-c2ccc(Cl)cc2)cc1Nc1cc(OC)c(OC)c(OC)c1 | 5.29 | 5.34 | 5.01 | 5.22 | – | – | –
5 | COC(=O)c1sc(-c2ccc(F)cc2)cc1Nc1cc(OC)c(OC)c(OC)c1 | 6.14 | 6.28 | 6.06 | 6.25 | 41% | 5.66 | –
6 | COC(=O)c1sc(-c2cccs2)cc1Nc1cc(OC)c(OC)c(OC)c1 | 6.80 | 6.80 | 6.80 | 6.89 | 62% | 5.92 | Activity [7]: Active; Activity [8]: Dose-dependent effect; Activity [9]: Active; Activity [10]: Tde; Activity [11]: Active; Activity [12]: Active; Activity [13]: Active; GI50 [14]: 85700 nM; GI50 [15]: 29300 nM; Activity [16]: Active; Activity [17]: Active; Activity [18]: Active; Activity [19]: Active; Activity [20]: Active
7 | COc1ccc(/C=C\c2cc(OC)c(OC)c(OC)c2)cc1O [COMBRETASTATIN A4] | – | 8.70 | 8.70 | 8.52 | – | – | –
8 | COC(=O)c1sc(-c2ccc([N+](=O)[O-])cc2)cc1Nc1cc(OC)c(OC)c(OC)c1 | 6.03 | 6.12 | 6.00 | 6.00 | – | – | –
9 | COC(=O)c1sc(-c2cccc(OC)c2)cc1Nc1cc(OC)c(OC)c(OC)c1 | 6.00 | 6.16 | 6.10 | 5.96 | – | – | –
10 | COC(=O)c1sc(-c2ccc(C(F)(F)F)cc2)cc1Nc1cc(OC)c(OC)c(OC)c1 | 5.96 | 6.09 | 5.89 | 5.92 | – | – | –
11 | CCOc1ccc(-c2cc(Nc3cc(OC)c(OC)c(OC)c3)c(C(=O)OC)s2)cc1 | 5.24 | 5.27 | 5.36 | 5.20 | – | – | –
12 | COC(=O)c1sc(-c2ccc(Cl)cc2)cc1Nc1cc(OC)c(OC)c(OC)c1 | 6.06 | 6.06 | 6.06 | 5.96 | – | – | –
13 | CCOC(=O)c1sc(-c2ccccc2)cc1Nc1cc(OC)c(OC)c(OC)c1 | 6.01 | 6.03 | 5.85 | 5.96 | – | – | –
14 | CCOC(=O)c1sc(-c2ccc(F)cc2)cc1Nc1cc(OC)c(OC)c(OC)c1 | 6.00 | 6.00 | 5.68 | 5.96 | – | – | –
15 | COC(=O)c1sc(-c2ccccc2)cc1Nc1cc(OC)c(OC)c(OC)c1 | 6.68 | 6.70 | 6.17 | 6.62 | 57% | 5.89 | Activity [11]: Active; Activity [12]: Active; Activity [13]: Active; GI50 [14]: 45700 nM; GI50 [15]: 19000 nM; Activity [19]: Active
16 | CCOC(=O)c1sc(-c2ccc(OC)cc2)cc1Nc1cc(OC)c(OC)c(OC)c1 | 5.92 | 5.96 | 5.64 | 5.92 | – | – | –
17 | COC(=O)c1sc(-c2ccc(C)cc2)cc1Nc1cc(OC)c(OC)c(OC)c1 | 6.74 | 6.74 | 6.59 | 6.82 | 70% | 5.92 | Activity [11]: Active; Activity [12]: Active; Activity [13]: Active; GI50 [14]: 31700 nM; GI50 [15]: 20000 nM; Activity [19]: Active
18 | COC(=O)c1sc(-c2ccc(Cl)c(Cl)c2)cc1Nc1cc(OC)c(OC)c(OC)c1 | 5.34 | 5.48 | 5.30 | 5.24 | – | – | –
19 | COC(=O)c1sc(-c2cc(OC)c(OC)c(OC)c2)cc1Nc1cc(OC)c(OC)c(OC)c1 | < 3.60 | < 3.60 | 3.79 | < 3.60 | – | – | –
